From ChEMBL document CHEMBL1158372, “Design, synthesis, and biological evaluation of novel triazole derivatives as inhibitors of cytochrome P450 14alpha-demethylase” (2009)
Values after ≈ are worked out from the molar mass of the structure shown.

Legend:
Type in all cases: functional
[1] = test system: Candida albicans; assay: Antifungal activity against Candida albicans ATCC 76615 after 24 hrs by micro-broth dilution method; conditions: ATCC 76615, 24 h
Method in brief: (§1)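 NCCLS (M27-A2) broth microdilution in 96-well format. Compounds in DMSO, serially diluted in growth medium, inoculated, incubated at 35 °C, and read at 24 h (C. albicans ATCC76615) or 72 h (Cry. neoformans ATCC32609). MIC80 is the first well with about 80% less growth than the drug-free well. Three independent runs per agent; the mean of replicates is reported.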

[2] = test system: Cryptococcus neoformans; assay: Antifungal activity against Cryptococcus neoformans ATCC 32609 after 72 hrs by micro-broth dilution method; conditions: ATCC 32609, 72 h; method in brief: as §1
[3] = test system: Candida parapsilosis; assay: Antifungal activity against Candida parapsilosis by micro-broth dilution method; conditions: Lodderomyces parapsilosis
Method in brief: (§2)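 Broth microdilution in 96-well plates following the NCCLS method. DMSO solutions of test agents were serially diluted in growth medium, inoculated, and incubated at 35 °C. MIC80 is the first well showing roughly 80% growth reduction versus the drug-free control. C. albicans ATCC76615 and Cry. neoformans ATCC32609 served as quality-control strains. Each test was done three times; the mean of replicates is reported.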

[4] = test system: Candida tropicalis; assay: Antifungal activity against Candida tropicalis by micro-broth dilution method; method in brief: as §2
[5] = test system: Trichophyton rubrum; assay: Antifungal activity against Trichophyton rubrum by micro-broth dilution method; method in brief: as §2
[6] = test system: Pichia kudriavzevii; assay: Antifungal activity against Candida krusei by micro-broth dilution method; method in brief: as §2
[7] = test system: Nannizzia gypsea; assay: Antifungal activity against Microsporum gypseum by micro-broth dilution method; method in brief: as §2
[8] = test system: Aspergillus fumigatus; assay: Antifungal activity against Aspergillus fumigatus by micro-broth dilution method; method in brief: as §2

Compound | MIC80 [1] [µg/mL] | MIC80 [2] [µg/mL] | MIC80 [3] [µg/mL] | MIC80 [4] [µg/mL] | MIC80 [5] [µg/mL] | MIC80 [6] [µg/mL] | MIC80 [7] [µg/mL] | MIC80 [8] [µg/mL]
C=CCN(Cc1cccc(Cl)c1)CC(O)(Cn1cncn1)c1ccc(F)cc1F (stereo not drawn) | 0.0156 (≈ 0.0372 µM) | 0.25 (≈ 0.597 µM) | 0.25 (≈ 0.597 µM) | 0.0625 (≈ 0.149 µM) | 1 (≈ 2.39 µM) | 0.0625 (≈ 0.149 µM) | 0.0625 (≈ 0.149 µM) | > 64
C=CCN(Cc1ccc(C(=O)Oc2ccc(Cl)cc2)cc1)CC(O)(Cn1cncn1)c1ccc(F)cc1F (stereo not drawn) | 1 (≈ 1.86 µM) | 16 (≈ 29.7 µM) | 1 (≈ 1.86 µM) | 4 (≈ 7.42 µM) | 4 (≈ 7.42 µM) | 4 (≈ 7.42 µM) | 0.25 (≈ 0.464 µM) | > 64
C=CCN(Cc1ccc(C(=O)OC)cc1)CC(O)(Cn1cncn1)c1ccc(F)cc1F (stereo not drawn) | 0.0625 (≈ 0.141 µM) | 0.25 (≈ 0.565 µM) | 0.25 (≈ 0.565 µM) | 0.0625 (≈ 0.141 µM) | 0.25 (≈ 0.565 µM) | 0.0625 (≈ 0.141 µM) | 0.0156 (≈ 0.0353 µM) | > 64
C=CCN(Cc1ccc(C(=O)OCC(C)C)cc1)CC(O)(Cn1cncn1)c1ccc(F)cc1F (stereo not drawn) | 1 (≈ 2.06 µM) | 1 (≈ 2.06 µM) | 0.25 (≈ 0.516 µM) | 1 (≈ 2.06 µM) | 0.0625 (≈ 0.129 µM) | 1 (≈ 2.06 µM) | 0.25 (≈ 0.516 µM) | > 64
C=CCN(Cc1ccc(C(=O)Oc2cccc([N+](=O)[O-])c2)cc1)CC(O)(Cn1cncn1)c1ccc(F)cc1F (stereo not drawn) | 0.25 (≈ 0.455 µM) | 1 (≈ 1.82 µM) | 0.25 (≈ 0.455 µM) | 0.0625 (≈ 0.114 µM) | 4 (≈ 7.28 µM) | 4 (≈ 7.28 µM) | 1 (≈ 1.82 µM) | > 64
C=CCN(Cc1ccccc1Cl)CC(O)(Cn1cncn1)c1ccc(F)cc1F (stereo not drawn) | 0.0156 (≈ 0.0372 µM) | 0.25 (≈ 0.597 µM) | 0.0625 (≈ 0.149 µM) | 0.25 (≈ 0.597 µM) | 1 (≈ 2.39 µM) | 0.0625 (≈ 0.149 µM) | 0.0625 (≈ 0.149 µM) | > 64
C=CCN(Cc1cccc(F)c1)CC(O)(Cn1cncn1)c1ccc(F)cc1F (stereo not drawn) | 0.0156 (≈ 0.0388 µM) | 0.0625 (≈ 0.155 µM) | 0.0625 (≈ 0.155 µM) | 0.0625 (≈ 0.155 µM) | 0.25 (≈ 0.621 µM) | 0.0625 (≈ 0.155 µM) | 0.0156 (≈ 0.0388 µM) | > 64
C=CCN(Cc1ccc(F)cc1)CC(O)(Cn1cncn1)c1ccc(F)cc1F (stereo not drawn) | 0.0156 (≈ 0.0388 µM) | 0.0625 (≈ 0.155 µM) | 0.0625 (≈ 0.155 µM) | 0.0625 (≈ 0.155 µM) | 1 (≈ 2.48 µM) | 0.0625 (≈ 0.155 µM) | 0.0156 (≈ 0.0388 µM) | > 64
C=CCN(Cc1ccccc1)CC(O)(Cn1cncn1)c1ccc(F)cc1F (stereo not drawn) | 0.0039 (≈ 0.0101 µM) | 0.0625 (≈ 0.163 µM) | 0.0625 (≈ 0.163 µM) | 0.0625 (≈ 0.163 µM) | 0.25 (≈ 0.65 µM) | 0.0625 (≈ 0.163 µM) | 0.0039 (≈ 0.0101 µM) | > 64
C=CCN(Cc1ccc(C(=O)Oc2ccc(C(=O)OCCC)cc2)cc1)CC(O)(Cn1cncn1)c1ccc(F)cc1F (stereo not drawn) | 1 (≈ 1.69 µM) | 4 (≈ 6.77 µM) | 0.25 (≈ 0.423 µM) | 0.25 (≈ 0.423 µM) | 1 (≈ 1.69 µM) | 4 (≈ 6.77 µM) | 1 (≈ 1.69 µM) | > 64
C=CCN(Cc1ccc(C(=O)Oc2ccc([N+](=O)[O-])cc2)cc1)CC(O)(Cn1cncn1)c1ccc(F)cc1F (stereo not drawn) | 0.25 (≈ 0.455 µM) | 1 (≈ 1.82 µM) | 1 (≈ 1.82 µM) | 1 (≈ 1.82 µM) | 4 (≈ 7.28 µM) | 1 (≈ 1.82 µM) | 0.25 (≈ 0.455 µM) | > 64
C=CCN(Cc1ccc(CC)cc1)CC(O)(Cn1cncn1)c1ccc(F)cc1F (stereo not drawn) | 0.25 (≈ 0.606 µM) | 0.25 (≈ 0.606 µM) | 1 (≈ 2.42 µM) | 0.0156 (≈ 0.0378 µM) | 1 (≈ 2.42 µM) | 0.25 (≈ 0.606 µM) | 0.0625 (≈ 0.152 µM) | > 64
CN(C/C=C/C#CC(C)(C)C)Cc1cccc2ccccc12 [TERBINAFINE] | 4 (≈ 13.7 µM) | 1 (≈ 3.43 µM) | 0.25 (≈ 0.858 µM) | 0.0625 (≈ 0.214 µM) | 0.0625 (≈ 0.214 µM) | 16 (≈ 54.9 µM) | 4 (≈ 13.7 µM) | 0.0625 (≈ 0.214 µM)
C=CCN(Cc1ccc(Cl)cc1Cl)CC(O)(Cn1cncn1)c1ccc(F)cc1F (stereo not drawn) | 1 (≈ 2.21 µM) | 1 (≈ 2.21 µM) | 0.25 (≈ 0.551 µM) | 0.25 (≈ 0.551 µM) | 1 (≈ 2.21 µM) | 0.25 (≈ 0.551 µM) | 1 (≈ 2.21 µM) | 16 (≈ 35.3 µM)
OC(Cn1cncn1)(Cn1cncn1)c1ccc(F)cc1F [FLUCONAZOLE] | 0.5 (≈ 1.63 µM) | 1 (≈ 3.27 µM) | 1 (≈ 3.27 µM) | 1 (≈ 3.27 µM) | 4 (≈ 13.1 µM) | 4 (≈ 13.1 µM) | 0.25 (≈ 0.816 µM) | > 64
C=CCN(Cc1ccc(C(=O)OC(C)C)cc1)CC(O)(Cn1cncn1)c1ccc(F)cc1F (stereo not drawn) | 0.25 (≈ 0.531 µM) | 1 (≈ 2.13 µM) | 1 (≈ 2.13 µM) | 1 (≈ 2.13 µM) | 1 (≈ 2.13 µM) | 0.25 (≈ 0.531 µM) | 0.0156 (≈ 0.0332 µM) | > 64
